“And” between values parts separate entries of the source, which are not always exact repeats. Equal entries are not always repeated.
Tests used:
Protein kinase C (PKC) [1] = test: Inhibitory activity against protein kinase C of rat brain
How it was run: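 PKC purified from rat brain. The read-out was 32P transfer from 30 μM [γ-32P]ATP to histone IIIS (200 μg/mL) in 20 mM Hepes pH 7.5 with phosphatidylserine, 10 mM MgCl2, 100 μM CaCl2 and 47.5 μM EGTA, run 10 min at 30 °C. Reactions were TCA-precipitated, filtered and scintillation-counted. Lipid-independent activity was subtracted, and test levels were 4, 43 and 218 μM.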

Protein kinase C (PKC) [2] = test: Displacement of [3H]PDBU from protein kinase C; assay type: protein assay, Rattus norvegicus
[3] = Inhibition of c-AMP dependent kinase (PKA) catalytic subunit; design: species or system Bos taurus
[4] = target: Protein kinase C alpha type (Homo sapiens, UniProt P17252); test: Inhibition of protein kinase C alpha
[5] = target: Protein kinase C gamma type (Homo sapiens, UniProt P05129); test: Inhibition of protein kinase C gamma
How it was run: (§1)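 Recombinant human enzyme expressed by baculovirus in SF9 cells, then partially purified by homogenizing the pellet in Tris pH 8 detergent buffer, spinning, and running a DEAE column with a 0–500 mM NaCl gradient, with the peak pooled. The reaction was [γ-32P]ATP (30 μM) incorporation into histone IIIS (200 μg/mL) with phosphatidylserine, Ca2+/EGTA and Mg2+ in Hepes pH 7.5, run 10 min at 30 °C. It was stopped with TCA and counted on filters. No-lipid background was subtracted, and compounds were tested at 4, 43 and 218 μM.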

[6] = target: Protein kinase C delta type (Homo sapiens, UniProt Q05655); test: Inhibition of protein kinase C delta; how it was run: as §1
Chain of Protein kinase C delta type (Q05655 whole entry): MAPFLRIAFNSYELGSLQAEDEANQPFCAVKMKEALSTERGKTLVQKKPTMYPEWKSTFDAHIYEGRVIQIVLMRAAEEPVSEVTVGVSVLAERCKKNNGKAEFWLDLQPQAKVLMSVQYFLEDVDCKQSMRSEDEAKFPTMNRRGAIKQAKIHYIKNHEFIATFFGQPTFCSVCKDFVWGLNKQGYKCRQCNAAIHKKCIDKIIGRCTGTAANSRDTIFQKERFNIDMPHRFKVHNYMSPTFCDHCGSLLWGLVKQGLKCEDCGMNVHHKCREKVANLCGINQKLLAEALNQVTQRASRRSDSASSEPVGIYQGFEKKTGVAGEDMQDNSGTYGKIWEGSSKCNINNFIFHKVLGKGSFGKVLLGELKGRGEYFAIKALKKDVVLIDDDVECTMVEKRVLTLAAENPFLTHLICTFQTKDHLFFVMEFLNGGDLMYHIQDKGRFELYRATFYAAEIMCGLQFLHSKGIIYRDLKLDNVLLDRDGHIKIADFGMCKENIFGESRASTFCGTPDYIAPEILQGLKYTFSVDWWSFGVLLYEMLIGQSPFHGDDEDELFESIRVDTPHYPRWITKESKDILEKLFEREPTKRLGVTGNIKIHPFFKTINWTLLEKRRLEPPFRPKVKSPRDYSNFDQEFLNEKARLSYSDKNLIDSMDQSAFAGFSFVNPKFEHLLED

SMILES | IC50 (Protein kinase C (PKC) [1]) | IC50 (Protein kinase C (PKC) [2]) [µM] | IC50 [3] | further results
COc1c(OCc2ccccc2)c(OCc2ccccc2)cc2c1-c1c(cc(OCc3ccccc3)c(OCc3ccccc3)c1OC)C[N+]1(C2)Cc2cc(OCc3ccccc3)c(OCc3ccccc3)c(OC)c2-c2c(cc(OCc3ccccc3)c(OCc3ccccc3)c2OC)C1 | 87 µM | > 272 | 15 µM | 
COC(=O)c1cc(O)c(O)c(O)c1-c1c(C(=O)OC)cc(O)c(O)c1O | > 218 µM |  |  | 
BrCc1cc(OCc2ccccc2)c(OCc2ccccc2)c(OCc2ccccc2)c1-c1c(CBr)cc(OCc2ccccc2)c(OCc2ccccc2)c1OCc1ccccc1 | 103 µM |  |  | 
COc1c(OCc2ccccc2)c(OCc2ccccc2)cc(CBr)c1-c1c(CBr)cc(OCc2ccccc2)c(OCc2ccccc2)c1OC | > 218 µM |  |  | 
O=C(O[C@@H]1OC2COC(=O)c3cc(O)c(O)c(O)c3-c3c(cc(O)c(O)c3O)C(=O)OC2C2OC(=O)c3cc(O)c(O)c(O)c3-c3c(cc(O)c(O)c3O)C(=O)OC21)c1cc(O)c(O)c(O)c1 (stereo not given in full) | 3 µM | < 50 | > 218 µM | 
CCOC(=O)c1cc(O)c(O)c(O)c1-c1c(C(=O)OCC)cc(O)c(O)c1O | > 218 µM |  |  | 
COC(=O)c1cc(OCc2ccccc2)c(OCc2ccccc2)c(OC)c1-c1c(C(=O)OC)cc(OCc2ccccc2)c(OCc2ccccc2)c1OC | 97 µM |  |  | 
COc1c(OCc2ccccc2)c(OCc2ccccc2)cc(C=O)c1-c1c(C=O)cc(OCc2ccccc2)c(OCc2ccccc2)c1OC | > 218 µM |  |  | 
CCOC(=O)c1cc(OCc2ccccc2)c(OCc2ccccc2)c(OC)c1-c1c(C(=O)OCC)cc(OCc2ccccc2)c(OCc2ccccc2)c1OC | 94 µM |  |  | 
COc1c(OCc2ccccc2)c(OCc2ccccc2)cc(CO)c1-c1c(CO)cc(OCc2ccccc2)c(OCc2ccccc2)c1OC | > 218 µM |  |  | 
OCc1cc(OCc2ccccc2)c(OCc2ccccc2)c(OCc2ccccc2)c1-c1c(CO)cc(OCc2ccccc2)c(OCc2ccccc2)c1OCc1ccccc1 | 70 µM and 55 µM and 88 µM | > 272 | 21 µM | 
CCCCCCCCCCCCC/C=C/[C@@H](O)[C@@H](N)CO [SPHINGOSINE] | 40 µM | 23 |  | 

The next lines start with results.

IC50 (Protein kinase C (PKC) [1]) | IC50 (Protein kinase C (PKC) [2]) [µM] | IC50 [3] | SMILES | further results
50 µM and 96 µM and 75 µM | > 272 | 19 µM | CCOC(=O)c1cc(OCc2ccccc2)c(OCc2ccccc2)c(OCc2ccccc2)c1-c1c(C(=O)OCC)cc(OCc2ccccc2)c(OCc2ccccc2)c1OCc1ccccc1 | 
> 218 µM |  |  | COc1cc2c(c(OC)c1OC)-c1c(cc(OC)c(OC)c1OC)COC2 | 
4 µM | < 50 | > 218 µM | O=C1OCC2O[C@@H](O)C3OC(=O)c4cc(O)c(O)c(O)c4-c4c(cc(O)c(O)c4O)C(=O)OC3C2OC(=O)c2cc(O)c(O)c(O)c2-c2c1cc(O)c(O)c2O (stereo not given in full) | 
32 µM and 28 µM and 43 µM | 54 | 31 µM and 29 µM and > 218 µM | Oc1cc2c(c(O)c1O)-c1c(cc(O)c(O)c1O)COC2 | IC50 [4]: 37 µM; IC50 [5]: 34 µM and 30 µM; IC50 [6]: 42 µM and 44 µM
180 µM |  |  | c1ccc(COc2cc3c(c(OCc4ccccc4)c2OCc2ccccc2)-c2c(cc(OCc4ccccc4)c(OCc4ccccc4)c2OCc2ccccc2)COC3)cc1 | 
131 µM |  |  | O=Cc1cc(OCc2ccccc2)c(OCc2ccccc2)c(OCc2ccccc2)c1-c1c(C=O)cc(OCc2ccccc2)c(OCc2ccccc2)c1OCc1ccccc1 | 
180 µM and 131 µM and > 218 µM |  |  | COC(=O)c1cc(OCc2ccccc2)c(OCc2ccccc2)c(OCc2ccccc2)c1-c1c(C(=O)OC)cc(OCc2ccccc2)c(OCc2ccccc2)c1OCc1ccccc1 | 
131 µM |  |  | c1ccc(COc2cc3c(c(OCc4ccccc4)c2OCc2ccccc2)-c2c(cc(OCc4ccccc4)c(OCc4ccccc4)c2OCc2ccccc2)C[N+]2(C3)Cc3cc(OCc4ccccc4)c(OCc4ccccc4)c(OCc4ccccc4)c3-c3c(cc(OCc4ccccc4)c(OCc4ccccc4)c3OCc3ccccc3)C2)cc1 | 
98 µM |  | > 218 µM | COCc1cc(O)c(O)c(O)c1-c1c(COC)cc(O)c(O)c1O | IC50 [4]: 43 µM; IC50 [5]: 50 µM
> 218 µM |  |  | OCc1cc(OCc2ccccc2)c(OCc2ccccc2)c(O)c1-c1c(CO)cc(OCc2ccccc2)c(OCc2ccccc2)c1O | 
20 µM |  |  | O=C(O[C@@H]1O[C@@H]2COC(=O)c3cc(O)c(O)c(O)c3-c3c(cc(O)c(O)c3O)C(=O)O[C@H]([C@H]1O)[C@@H]2O)c1cc(O)c(O)c(O)c1 [CORILAGIN] | 
4 µM | < 50 | > 218 µM | O=C(O[C@@H]1O[C@@H]2COC(=O)c3cc(O)c(O)c(O)c3-c3c(cc(O)c(O)c3O)C(=O)O[C@H]([C@H]1OC(=O)c1cc(O)c(O)c(O)c1)[C@@H]2OC(=O)c1cc(O)c(O)c(O)c1)c1cc(O)c(O)c(O)c1 [PUNICAFOLIN] | 

Reference: ChEMBL document CHEMBL1127494, “New hexahydroxybiphenyl derivatives as inhibitors of protein kinase C” (J Med Chem, 1994)
